# Compounds with a hit are over-represented: about 1.5% of the library has one in this group of screens.
# CCR6 antag = CCR6 receptor antagonists, primary screen, cell-based, CHO-K1, luminescence, beta-arrestin, uHTS | C-C chemokine receptor type 6 (Homo sapiens), P51684 | CHO-K1 CCR6 PathHunter beta-arrestin, CCL20-stimulated | inhibition, % at 20 µM | 340,000 tested, 0.49% active | AID 493098, 2011;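 active means compounds whose inhibition of the agonist-driven luminescence signal at 20 µM reaches about 50%, limit read from the data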;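 further: cells stimulated with CCL20 at 14 nM final; plate controls were DMSO with CCL20 for no effect and DMSO without agonist for full effect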
# Target sequence (P51684 whole entry, looked up): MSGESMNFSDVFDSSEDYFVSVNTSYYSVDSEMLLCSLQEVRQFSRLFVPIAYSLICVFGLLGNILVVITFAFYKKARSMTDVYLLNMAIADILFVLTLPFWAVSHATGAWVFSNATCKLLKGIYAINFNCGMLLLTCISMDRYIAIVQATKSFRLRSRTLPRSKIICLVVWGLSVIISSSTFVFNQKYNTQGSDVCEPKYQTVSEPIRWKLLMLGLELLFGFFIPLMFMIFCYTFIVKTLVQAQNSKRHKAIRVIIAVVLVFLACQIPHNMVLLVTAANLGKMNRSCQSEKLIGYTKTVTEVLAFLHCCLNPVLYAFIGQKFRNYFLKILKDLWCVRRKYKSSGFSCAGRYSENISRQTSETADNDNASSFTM
# EBI2 block = EBI2 receptor antagonists, beta-arrestin recruitment, primary screen, cell-based, luminescence, 7a,25-OHC stimulation, uHTS; 360,000 tested, 0.81% active; 7a,25-OHC stimulated; inhibition, % at 5 µM; G-protein coupled receptor 183 (Homo sapiens), P32249; in the data active means inhibition above about 38%;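 further: enzyme fragment complementation signal reports receptor beta-arrestin coupling in cells; 0% = agonist plus DMSO wells and 100% = wells without agonist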
# APJ antag = antagonists of human apelin receptor APJ, primary screen, CHO-K1 cells, beta-arrestin complementation, luminescence; P35414; inhibition, % at 20 µM; 330,000 tested, 0.32% active; AID 2521, 2010;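 active means inhibition above about 40% at 20 µM, limit read from the data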;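 further: cells challenged with 10 nM apelin-13 agonist together with compound; plate controls were apelin-13 plus DMSO wells for no effect and DMSO wells lacking apelin-13 for full effect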
# APJ agonist = agonists of human apelin receptor APJ, primary screen, CHO-K1 cells, PathHunter beta-arrestin, luminescence. P35414. 0% DMSO wells, 100% apelin. AID 2520, 2010. activation, % at 20 µM. 330,000 tested, 0.11% active;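 active means activation more than six SD over the plate average, tested at 20 µM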;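 further: 0% = DMSO alone and 100% = apelin-13 at 10 nM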
#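 Assay system: CHO-K1 APJ beta-arrestin complementation cell line / Compound: single test compound dose, 20 µM final, 1% DMSO / Times: overnight seeding, 90 min compound at 25 °C, 1 h detection / Technique: beta-gal luminescence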
# CXCR6 inh = CXCR6 receptor inhibitors, primary screen, cell-based, beta-arrestin, luminescence, CHO-K1 PathHunter, 1536-well. C-X-C chemokine receptor type 6 (Homo sapiens), O00574. inhibition, % at 20 µM. 360,000 tested, 0.36% active. AID 602244, 2012; in the data active means inhibition above about 34%, passing the limit was not always enough;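 further: antagonist mode with CXCL16 agonist at 10 nM final; 0% = 10 nM CXCL16 with DMSO and 100% = unstimulated wells without agonist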
# CXCR6 antag conf = CXCR6 receptor antagonists, confirmation, cell-based, single concentration, beta-arrestin, luminescence | 700 tested, 65% active | inhibition, % at 20 µM | shares compounds with CXCR6 inh | CHO-K1 CXCR6 PathHunter beta-arrestin;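 active means mean inhibition over four retests above 40%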;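 further: receptor stimulated with 10 nM CXCL16 agonist; beta-galactosidase fragment complementation upon beta-arrestin recruitment to receptor; plate controls were CXCL16 plus DMSO for no effect and DMSO without CXCL16 for full effect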
# Starred values were filed as active, the others as inactive; x = no result given.
SMILES,CCR6 antag,EBI2 block,APJ antag,APJ agonist,CXCR6 inh,CXCR6 antag conf
FC(F)Sc1ccc(NC(=S)NC2CCCCC2)cc1,-11,7,-5,2,57*,4
O=C1C(=C(I)I)c2ccccc2-c2ccccc21,x,-21,x,x,43*,39
COc1ccc(C(=O)N/C(=C\c2ccco2)C(=O)OCc2ccco2)cc1,10,-7,-6,0,-7,x
C/C(=N\NC(=O)C1COc2ccccc2O1)c1ccccn1 (configuration not stated),78*,1,58*,-8,75*,68*
CCCC(=O)OCCNc1cc(Sc2nccn2C)c2nonc2c1[N+](=O)[O-],99*,49*,x,x,100*,105*
NC(=S)NN=C1c2cc(Cl)ccc2-c2c1cc(Cl)cc2[N+](=O)[O-],76*,11,x,x,43*,59*
c1ccc(-c2nc(NCc3ccco3)c3ccccc3n2)nc1,53*,16,35,-10,43*,32
CC(Oc1ccc(Br)cc1)C(=O)Nc1nc(-c2ccccn2)cs1 (configuration not stated),84*,6,39,-20,93*,86*
COc1ccccc1C(=O)C1CCCN(C(=O)CCn2cnnn2)C1 (configuration not stated),2,-5,9,-2,1,x
CCCCCCCCN1C(=O)[C@H](CC(=O)NCc2cccc3ccccc23)C[C@@]2(C(=O)OCC)CCC=C12,x,12,x,x,x,x
COc1ccccc1OCC(=O)Nc1nc(C)c(C)s1,9,-8,15,-3,6,x
CCc1nnc(N2C(=O)c3ccccc3C2(O)c2ccccc2)s1 (configuration not stated),-2,4,5,0,-2,x
O=C(NC(=S)Nc1ccccc1O)c1cncc(Br)c1,66*,5,28,-6,47*,48*
CCC[n+]1c(C)sc2c3c(ccc21)CCCC3,25,1,28,-1,42*,2
Cn1cnc([N+](=O)[O-])c1S(=O)(=O)c1ccc(Cl)cc1,50,3,x,x,42*,69*
O=C(O)c1cccc(NC(=O)c2ccc3c(c2)C(=O)N(CC2CCCO2)C3=O)c1 (configuration not stated),3,-3,-11,-6,0,x
CC(=O)Nc1cccc(OCC(O)Cn2c(C)nc3ccccc32)c1 (configuration not stated),17,-4,16,3,40*,23
C[C@H]1CN(CCc2ccccc2)C(=O)[C@@H]1CC(=O)NCc1ccccc1,0,-7,-34,13,-2,x
COc1ccc(S(=O)(=O)Nc2ccc3c(c2)OCCO3)cc1OC,7,-7,6,2,0,x
O=C(CN(Cc1ccc(Br)cc1)S(=O)(=O)c1ccccc1)NCC1CCCO1 (configuration not stated),8,-11,0,-8,2,x
O=c1ccc2ccccc2c2ccccc12,x,-40,x,x,31*,31
COc1cc(C#Cc2c(-c3cncn3C)n(C)c3ccc(-c4ccc(OC)nc4)cc23)cc(OC)c1,-15,-1,-11,2,-4,x
CC(C)CNC(=O)C1C(=O)Nc2ccccc2C(=O)N1C(C)(C)C (configuration not stated),x,-9,x,x,x,x
O=S(=O)(/C=C/C=C/S(=O)(=O)c1ccccc1)c1ccccc1,89*,54*,x,x,70*,67*
Cc1cccc2c(SCC(N)=O)nc(-c3ccccc3)nc12,6,-14,13,-3,-3,x
SMILES,CCR6 antag,EBI2 block,APJ antag,APJ agonist,CXCR6 inh,CXCR6 antag conf
Cc1nn(C)c(C(=O)NC(=S)Nc2ccccc2O)c1Cl,50*,1,28,-13,44*,32
Cc1ccc(NC(=O)c2cc(N3C(=O)C=CC3=O)ccc2N2CCOCC2)cc1,x,0,x,x,89*,28
CC(=O)Oc1c(/C=C(\C#N)C(N)=O)[nH]c2ccccc12,36,-12,x,x,42*,16
COc1cccc(OC)c1C(=O)Nc1ccc2nc(C)c(C)nc2c1,3,-13,-2,0,65*,-2
Cc1cc(C)c2c(=O)n(CC(=O)NC3CCCC3)sc2n1,15,16,-27,2,99*,34
CC(C)NC(=S)N/N=C1\CCCCc2ccccc21,30,-10,8,-3,19,x
Cc1ccc(/C=C/C(=O)NCc2cccs2)c(C)c1,15,39,5,2,-6,x
CCCCCC1CCC(c2ccc(/C(N)=N/O)cc2)CC1 (configuration not stated),-9,-8,-31,0,-2,x
CC(=O)c1ccc(OCC(=O)OCC(=O)c2ccc(S(=O)(=O)N3CCCCC3)cc2)cc1,x,14,x,x,40*,27
C=C1C(=O)[C@]23C[C@H]1CCC2[C@@]1(C)C(C[C@@H]3O)[C@](C)(C(=O)OC)CC[C@@H]1O (some centres not stated),x,38,x,x,55*,70*
COc1cccc(CNS(=O)(=O)c2cc(Br)ccc2Br)c1,x,3,x,x,4,x
C=CS(=O)(=O)c1ccc(Oc2ccc(S(=O)(=O)C=C)cc2)cc1,74*,47*,39,0,64*,66*
C/C(=N\NC(=O)C(c1ccccc1)c1ccccc1)c1ccccn1,105*,28,75*,-14,86*,108*
CCc1ccc(NC(=O)c2nc(S(=O)(=O)Cc3ccccc3)ncc2Cl)cc1,x,39,-9,1,82*,80*
O=C(C#Cc1cccc([N+](=O)[O-])c1)c1ccccc1,x,19,31,10,72*,71*
O=C(c1ccccc1)c1c[nH]c(C(=O)NNc2ccccc2)c1,18,19,8,-7,0,x
Nc1ccccc1C#CC(=O)c1ccccc1,21,-10,7,-2,40*,59*
COc1ccc(-c2csc(N3C(=O)CNC3=S)n2)cc1,60*,-10,x,x,43*,24
O=C(NCc1cccnc1)/C(=C\c1ccc(-c2cccc(Cl)c2)o1)S(=O)(=O)c1ccccc1,38,42*,x,x,33*,41*
O=C(Cc1ccc(-c2ccccc2)cc1)OCC(=O)N1CCCC1=O,4,-10,5,3,-4,x
